Data published in ChEMBL document CHEMBL4373672, “A small molecule drug conjugate (SMDC) of DUPA and a duocarmycin built on the solid phase” (Medchemcomm, 2019).

Experiments:
[1] = tested on: DNA; assay: DNA alkylating activity in human LNCAP cells exhibiting increased cathepsin B activity and overexpressing GCPII assessed as reduction in cell viability incubated with GCPII binder 2-PMPA for 1 hr followed by incubation with compound for 48 hrs by MTS assay; type: functional, cell-based
Procedure, shortened: (§1)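 Pre-treatment of cells (3 x 10^4/100 μL) with 10 μM 2-PMPA for 1 h. Compound in DMSO was then added in triplicate at 100 μM to 0.0001 μM (10-fold steps), 48 h at 37 °C, 5% CO2; final DMSO 1%. Doxorubicin hydrochloride defined 100% inhibition. MTS reagent for 3 h, absorbance at 490 nm. Three independent runs on different passages.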

[2] = tested on: DNA; assay: DNA alkylating activity in human A549 cells exhibiting increased cathepsin B activity and overexpressing GCPII assessed as reduction in cell viability incubated for 72 hrs by MTS assay; type: functional, cell-based; settings: A549, 72 h
Procedure, shortened: (§2)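 Cell lines from ECACC, grown in supplier-recommended media with 10% foetal calf serum and 2 mM L-glutamine, kept at 1-9 x 10^5 cells/mL, 37 °C, 5% CO2. Seeded at 3 x 10^4 cells/100 μL and exposed in triplicate to compound at 100 μM down to 0.00001 μM (10-fold steps) for 72 h; final DMSO 1%. Stocks in DMSO made fresh each day. Doxorubicin hydrochloride (10 μM) served as the 100% inhibition value. MTS reagent added for 3 h, absorbance read at 490 nm. Three independent runs on different passages; IC50 from curve fit.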

[3] = tested on: DNA; assay: DNA alkylating activity in human MCF7 cells exhibiting increased cathepsin B activity and overexpressing GCPII assessed as reduction in cell viability incubated for 72 hrs by MTS assay; type: functional, cell-based; settings: MCF7, 72 h; procedure, shortened: as §2
[4] = tested on: DNA; assay: DNA alkylating activity in human SK-MEL-28 cells exhibiting increased cathepsin B activity and overexpressing GCPII assessed as reduction in cell viability incubated for 72 hrs by MTS assay; type: functional, cell-based; settings: SK-MEL-28, 72 h; procedure, shortened: as §2
[5] = tested on: DNA; assay: DNA alkylating activity in human LNCAP cells exhibiting increased cathepsin B activity and overexpressing GCPII assessed as reduction in cell viability incubated for 72 hrs by MTS assay; type: functional, cell-based; procedure, shortened: as §2
[6] = tested on: DNA; assay: DNA alkylating activity in GCPII negative human PC3 cells exhibiting increased cathepsin B activity assessed as reduction in cell viability incubated for 72 hrs by MTS assay; type: functional; settings: PC-3, 72 h; procedure, shortened: as §2
[7] = tested on: DNA; assay: DNA alkylating activity in human SKBR3 cells exhibiting increased cathepsin B activity and reduced GCPII expression assessed as reduction in cell viability incubated for 72 hrs by MTS assay; type: functional, cell-based; settings: SK-BR-3, 72 h; procedure, shortened: as §2
[8] = tested on: DNA; assay: DNA alkylating activity in GCPII negative human PC3 cells exhibiting increased cathepsin B activity assessed as reduction in cell viability incubated with GCPII binder 2-PMPA for 1 hr followed by incubation with compound for 48 hrs by MTS assay; type: functional; settings: PC-3; procedure, shortened: as §1
[9] = tested on: DNA; assay: DNA alkylating activity in human GCPII negative 16HBE14o cells deficient of cathepsin B activity assessed as reduction in cell viability incubated for 72 hrs by MTS assay; type: functional; procedure, shortened: as §2
[10] = tested on: DNA; assay: DNA alkylating activity in human NCI-H292 cells exhibiting increased cathepsin B activity and overexpressing GCPII assessed as reduction in cell viability incubated for 72 hrs by MTS assay; type: functional, cell-based; settings: NCI-H292, 72 h; procedure, shortened: as §2

NC(=O)c1cc2c3c(cc(O)c2[nH]1)N(C(=O)c1ccc(N)cc1)CC3CCl (stereo not given)
IC50 [1]: 25.5 nM
IC50 [2]: 36.6 nM
IC50 [3]: 181 nM
IC50 [4]: 22.5 nM
IC50 [5]: 15.7 nM
IC50 [6]: 4.7 nM
IC50 [7]: 2.3 nM
IC50 [8]: 6.1 nM
IC50 [9]: 85.4 nM
IC50 [10]: 7.3 nM
